The structures appear in SMILES notation. Calls of active or inactive are those of the source. The rule behind the calls is not given here.

The subject of experiment [1] is Rattus norvegicus. Briefly: Antidiuretic activity in sc dosed Sprague-Dawley rat assessed as inhibition of U50488-induced urine output administered immediately after water loading measured 5 hrs after first dose. In kind it is functional, organism-based. Put shortly: (§1)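 Adult male Sprague-Dawley rats, groups of four. […] Urine collected hourly for 5 h in metabolic chambers, at week 0 and week 1 without redosing. Analysis by repeated-measures ANOVA and Dunnett's test.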

For experiment [2], the system named is Rattus norvegicus. Briefly: Antidiuretic activity in sc dosed Sprague-Dawley rat assessed as inhibition of U50488-induced urine output administered immediately after water loading measured after 5 hrs on week 1. It is filed as functional, organism-based. The method, boiled down: as §1

Consider `CC(C)[C@@H](CN1CC[C@@](C)(c2cccc(O)c2)[C@@H](C)C1)NC(=O)[C@@H]1CCc2cc(O)ccc2C1`, for which, in the experiment on Rattus norvegicus [1], the Activity entry was “Dose-dependent effect”. Besides, the outcome in the experiment on Rattus norvegicus [2] was inactive.

Regarding `CC(C)[C@@H](CN1CC[C@@](C)(c2cccc(O)c2)[C@@H](C)C1)NC(=O)[C@H]1Cc2ccc(O)cc2CN1`, the Activity entry with Rattus norvegicus [1] and in the experiment with Rattus norvegicus [2] was “Dose-dependent effect” throughout.

(Values after ChEMBL document CHEMBL1155455.)
